Screening results as filed in PubChem.
Shown are actives, neighbours in structure and some others; about 2.2% of the full set was active somewhere.
HCT116 PTEN-null = PTEN-deleted cell growth suppression | viability, % at 10 µM | HCT116 PTEN-null viability, CellTiter-Glo, 60 h; active compounds read low | hit rate 1.2% among 140,000;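 active = viability at or below a set limit, 4 SD under the median of all tested compounds, cut at about 3.7% in these data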;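 note: PTEN knockout HCT116 line with beta catenin targeted HCT116 as companion control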
bCat KO growth = beta-catenin-lacking colon tumor cell growth suppression; HCT116 beta-catenin knockout viability, CellTiter-Glo, 60 h; active compounds read low; hit rate 1.5% among 140,000; viability, % at 10 µM;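 active = viability at or under a set limit, the compound median less 4 SD, cut at about 6% in these data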;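 note: 0% = Hyamine 1622 control at 20 µM and 100% = untreated cell control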
Dynein cargo inh = blocks dynein driven cargo transport along microtubules; 3617.4 mouse cells, GR-EGFP nuclear translocation imaging; test concentration mostly 20 µM; stimulated with dexamethasone, 1 µM; active compounds read low; z-score, hits read low; hit rate 0.47% among 220,000; AID 1381;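 active = plate z-score of nuclear minus cytoplasmic receptor signal below a set negative limit, without overly bright fluorescence or cell loss, cut at about -3.5 in these data, passing the limit was not always enough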;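 note: z-score of nuclear minus cytoplasmic ring GR-EGFP intensity difference per well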
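medium = tetracycline-free induction medium containing charcoal-stripped FBS | probe or stimulus = dexamethasone, 1.0 µM final | timing = 48 h induction, then 1 h compound, then 30 min agonist, 37 °C | detection = automated 10x imaging of fixed Hoechst-stained cells | read-out basis = nuclear versus cytoplasmic GR-EGFP signal, averaged per well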
Autophagy mod = alters autophagy in cells; MEF GFP-LC3 puncta imaging; test concentration mostly 10 µM; calls only at 10 µM (by protocol); hit rate 0.98% among 190,000; AID 463193;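 active = percentage of spot-positive cells more than 3 SD above its plate mean, without a fluorescence outlier flag or 80% toxicity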;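 note: spot-positive cell cutoff set from DMSO-treated cells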
SDO1 yeast rescue = sdo1-depleted yeast growth rescue | S. cerevisiae sdo1-depleted JHY4D growth rescue, OD600 30 h; active compounds read high; pdr5 snq2 efflux-pump mutant strain | z-score at 10 µM | hit rate 0.21% among 140,000;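 active = z-score above 3 at both the 24 hr and the 30 hr optical density reads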;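 note: z-score against mean and SD of all compound wells on the same plate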
sdo1 rescue conf = SDO1-depleted yeast growth rescue confirmation; shares compounds with SDO1 yeast rescue; hit rate 44% among 440; OD recovery (no concentration beside the values); S. cerevisiae JHY4D (SDO1-depleted) growth rescue, OD600, 30 h; active compounds read high; efflux-deficient strain, SNQ2 and PDR5 mutated;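 active = yeast growth recovered at 30 hours, either rising with dose fitted slope above 0.001 or with average optical density gain above 0.07, some results past the limit were not filed as active; inactive = growth falling with dose or no effect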;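 note: gain in OD600 from 0 h to 30 h averaged across all seven doses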
* marks the source's active call; other numbers are inactive results; i = inactive; · = not tested or not shown; + = active, no number.

SMILES | HCT116 PTEN-null | bCat KO growth | Dynein cargo inh | Autophagy mod | SDO1 yeast rescue | sdo1 rescue conf
Cc1ccc(C=Nc2ccccc2C(=O)Nc2ccccc2)cc1 | 94 | 96 | -0.51 | i | -1.4 | ·
COc1ccc(-c2c(C)sc(NC(=O)c3ccnn3C)c2C#N)cc1 | 35 | 59 | -1.1 | i | 1.7 | 0.085*
Cc1cccc(NC(=O)COC(=O)CNC(=O)C2CCCCC2)c1 | 92 | 88 | -1.3 | i | 5.7* | 0.067
COc1ccc(O)c(/C=N/Nc2nc3ccccc3[nH]2)c1 | · | · | 1.1 | i | · | ·
COc1cccc(CNC(=O)C2CCCN(S(=O)(=O)c3cccc4nonc34)C2)c1 (centres undefined) | 94 | 98 | 1.7 | i | 2.8 | 0.086*
CCOC(=O)/C=C1\SCC(=O)N1CC(=O)NC12CC3CC(CC(C3)C1)C2 | 92 | 111 | -0.67 | i | 14* | 0.084*
CS(=O)(=O)N1CCN(c2ccc(NC(=O)c3ccc([N+](=O)[O-])o3)cc2)CC1 | · | · | -1.3 | i | · | ·
CCOC(=O)c1cnc(-n2nc(C)cc2C)nc1Nc1ccccc1OC | 87 | 87 | -0.67 | i | -1.8 | ·
CCOC(=O)N1CCN(CCC(=O)c2ccc(OC)cc2)CC1 | · | · | -2.4 | i | · | ·
O=C(CSc1nnc(SCC(=O)c2ccco2)s1)c1ccco1 | 92 | 95 | -0.32 | i | 2.5 | 0.062
COC(=O)COc1ccc2occ(C(C)=O)c2c1 | 92 | 103 | 0.089 | i | 3.6* | 0.11*
N#C/C(=C/c1ccccc1)C(=O)NCc1ccccc1 | · | · | 0.099 | i | · | ·
COc1ccc(S(=O)(=O)N2CCCC(C(=O)O)C2)cc1 (centres undefined) | 95 | 96 | 0.37 | i | 2.1 | 0.046
COc1ccccc1-c1cc(C(=O)NCCN2CCOCC2)no1 | 96 | 102 | 1.8 | i | 1.5 | 0.042
Cc1cccc(NC(=O)Cc2ccc(F)cc2)c1 | 99 | 104 | 0.54 | i | 6.8* | 0.075*
Cc1nc(S(=O)(=O)N2CCOCC2)c(C#N)c(C)c1Cl | 90 | 74 | -1.3 | i | 3.8* | 0.087*
CCn1c(O)c(C#N)c(C)cc1=O | · | · | 0.088 | · | · | ·
CCc1cccc2c(SCC(=O)NCC3CCCO3)nc(-c3ccc(F)cc3)nc12 (centres undefined) | 22 | 22 | -0.4 | + | 0.88 | 0.042
CN(CC(=O)NCc1cccnc1)S(=O)(=O)c1ccc2c(c1)c(=O)n(C)c(=O)n2C | 89 | 95 | -0.52 | i | 3* | 0.074*
CC(CCc1ccccc1)NC(=O)CSc1nc(N)cc(N)n1 (centres undefined) | 87 | 86 | -0.31 | i | 13* | 0.11*
C=CCNC(=O)CN1C(=O)C2C3c4ccccc4C(c4ccccc43)C2C1=O (centres undefined) | · | · | -0.33 | i | · | ·
CCOC(=O)c1nn(-c2cccc(C)c2)c2nnc(Cc3ccc(C)cc3)c(=O)n12 | 98 | 98 | -0.86 | i | 0.35 | ·
Cc1ccc(N(Cc2ccc(C(=O)NCCSc3ccccn3)cc2)S(C)(=O)=O)cc1C | 58 | 59 | -0.066 | i | 7.2* | 0.1*
COc1ccc(-n2c(NCCN(C)C)nc3sc4c(c3c2=O)CCCCC4)cc1 | 43 | 56 | -0.025 | i | -0.86 | ·
CCCCNC(=S)N/N=C1\C(=O)c2cccc3cccc1c23 | 89 | 84 | -0.34 | i | -0.76 | ·
SMILES | HCT116 PTEN-null | bCat KO growth | Dynein cargo inh | Autophagy mod | SDO1 yeast rescue | sdo1 rescue conf
COc1ccc2nc3ccccc3nc2c1NC(=O)c1ccc(Cl)cc1Cl | 83 | 89 | -0.98 | + | 1.6 | 0.096
CNC(=O)c1cc2cc(OC)ccc2oc1=N | 102 | 105 | 0.19 | i | 12* | 0.1*
COc1ccccc1CNC(=O)c1c(N)n(CCCN2CCOCC2)c2nc3ccccc3nc12 | 8 | 11 | -0.097 | i | -2.8 | ·
Cc1cc(-c2ccccc2)n2nc(C)c(C#N)c2n1 | 90 | 83 | -0.027 | i | 12* | 0.067
CC(NC(=O)c1sc2ccccc2c1Cl)C1CCCO1 (centres undefined) | 98 | 110 | -0.13 | i | 4* | 0.079
Cc1ccnc(NC(=O)c2sc3ccccc3c2Cl)c1 | 81 | 87 | -0.35 | i | 3.9* | 0.13*
Cc1nc2ccccc2c(=O)n1/N=C/c1cccnc1 | 98 | 97 | 0.0061 | i | 3.1* | 0.053
Cc1ccc(C(=O)COC(=O)CCC(=O)NC2CCCCC2)cc1C | 99 | 97 | -0.8 | i | 8.2* | 0.057
N#Cc1ccc(N/N=C/c2cn(-c3ccccc3)nc2-c2ccccc2)c([N+](=O)[O-])c1 | 1.0* | 1.8* | -0.72 | i | 0.62 | 0.026
COc1ccc(C(=O)/C=C/c2ccccc2F)c(OC(=O)c2ccc([N+](=O)[O-])cc2)c1 | 23 | 32 | -0.78 | i | -1.9 | ·
CCCc1nc2ccccc2c(=O)n1N | 103 | 97 | -1.2 | i | 3.6* | 0.058
COc1ccc(NS(=O)(=O)c2ccc(NC(=S)NC(=O)/C=C/c3ccccc3)cc2)nn1 | 88 | 88 | 0.11 | i | -0.75 | ·
Cc1cc(C(=O)Nc2sc3c(c2C#N)CCC(C)C3)cs1 (centres undefined) | 68 | 69 | 0.43 | i | 2.2 | 0.055
CCOc1ncccc1C(=O)OCc1ccccc1 | 94 | 104 | 0.28 | i | -0.22 | ·
O=S(=O)(/N=C(\Sc1ccccc1)c1ccccc1)c1ccc(Cl)cc1 | 103 | 95 | -2.8 | i | -1.2 | ·
Cc1ccc(C(=O)COC(=O)c2ccc(Br)o2)cc1C | 84 | 95 | 1.5 | i | 3.7* | 0.081*
Cc1ccc2cc(C#N)c(SCC(=O)Nc3ccc4sc(C)nc4c3)nc2c1 | 88 | 87 | 0.061 | i | 2.2 | 0.1*
O=c1oc2ccccc2c2nccnc12 | 100 | 101 | -1.2 | i | 5.4* | 0.043
Cc1ccc(Nc2nc(C)c3c(n2)CC(C)CC3=O)c(C)c1 (centres undefined) | · | · | 1.5 | · | · | ·
CN1CCc2c(sc3c2C(=O)NC(c2ccco2)N3)C1 (centres undefined) | 93 | 92 | 0.29 | i | -0.6 | ·
Fc1ccc(-c2ccc(/C=N\n3cnnc3)o2)cc1Cl | 97 | 103 | 0.46 | i | 0.12 | ·
CC(C)COC(=O)c1cc(-c2ccc(/C=N/n3cnnc3)o2)ccc1Cl | 106 | 96 | -0.89 | i | 4* | 0.12*
CNC(=S)Nc1cc(C(=O)N2CCCC2)ccc1N1CCCC1 | · | · | 0.79 | i | · | ·
Brc1ccc(NC2=Nc3ccccc3CC2)cc1 | 74 | 63 | 0.94 | i | 13* | 0.075*
O=C1CSC(c2ccccn2)N1c1ccccc1 (centres undefined) | 84 | 90 | -1.2 | i | 4.1* | 0.08*
